Source: ChEMBL document CHEMBL1131609, “Syntheses and structure-activity relationships of novel retinoid X receptor agonists” (J Med Chem, 1998)
Activity calls are given as the source filed them. The rule behind the calls is not given here.

What was measured:
[1] = biological target: T1, Retinoic acid receptor gamma (Homo sapiens) (UniProt P13631); experiment: Relative EC30 for human RAR-gamma receptor as EC30(compound) divided by EC30(ATRA); Inactive
T1 sequence (whole entry): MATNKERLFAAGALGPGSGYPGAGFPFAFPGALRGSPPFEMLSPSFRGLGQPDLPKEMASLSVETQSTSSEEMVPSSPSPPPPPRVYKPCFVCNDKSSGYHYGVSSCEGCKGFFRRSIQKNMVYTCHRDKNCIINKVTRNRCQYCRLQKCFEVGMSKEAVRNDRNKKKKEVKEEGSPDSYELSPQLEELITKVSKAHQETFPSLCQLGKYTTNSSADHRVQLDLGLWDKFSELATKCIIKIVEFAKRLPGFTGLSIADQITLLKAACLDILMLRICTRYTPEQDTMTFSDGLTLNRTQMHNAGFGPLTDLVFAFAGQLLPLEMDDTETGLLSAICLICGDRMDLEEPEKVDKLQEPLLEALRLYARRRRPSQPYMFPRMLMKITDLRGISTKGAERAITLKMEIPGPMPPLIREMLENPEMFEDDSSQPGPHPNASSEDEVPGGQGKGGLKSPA

[2] = biological target: T2, Retinoic acid receptor alpha (Homo sapiens) (UniProt P10276); experiment: Relative EC30 for human RAR-alpha receptor as EC30(compound) divided by EC30(ATRA); Inactive
T2 sequence (whole entry): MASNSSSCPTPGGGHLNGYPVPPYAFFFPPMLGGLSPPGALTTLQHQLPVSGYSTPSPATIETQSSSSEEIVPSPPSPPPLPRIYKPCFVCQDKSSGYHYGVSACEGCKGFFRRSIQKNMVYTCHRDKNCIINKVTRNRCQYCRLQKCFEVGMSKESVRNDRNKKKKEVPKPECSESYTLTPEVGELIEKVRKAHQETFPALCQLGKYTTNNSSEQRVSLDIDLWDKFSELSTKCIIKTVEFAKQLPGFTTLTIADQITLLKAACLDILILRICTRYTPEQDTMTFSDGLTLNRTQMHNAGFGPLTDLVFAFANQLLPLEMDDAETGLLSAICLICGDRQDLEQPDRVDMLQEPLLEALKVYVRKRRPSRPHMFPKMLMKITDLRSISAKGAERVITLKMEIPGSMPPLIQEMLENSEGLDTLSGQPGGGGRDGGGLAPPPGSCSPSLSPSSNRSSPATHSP

[3] = biological target: T3, Retinoic acid receptor beta (Homo sapiens) (UniProt P10826); experiment: Percent maximal induction of human RAR-beta receptor relative to ATRA; Inactive; type: functional
T3 sequence (whole entry): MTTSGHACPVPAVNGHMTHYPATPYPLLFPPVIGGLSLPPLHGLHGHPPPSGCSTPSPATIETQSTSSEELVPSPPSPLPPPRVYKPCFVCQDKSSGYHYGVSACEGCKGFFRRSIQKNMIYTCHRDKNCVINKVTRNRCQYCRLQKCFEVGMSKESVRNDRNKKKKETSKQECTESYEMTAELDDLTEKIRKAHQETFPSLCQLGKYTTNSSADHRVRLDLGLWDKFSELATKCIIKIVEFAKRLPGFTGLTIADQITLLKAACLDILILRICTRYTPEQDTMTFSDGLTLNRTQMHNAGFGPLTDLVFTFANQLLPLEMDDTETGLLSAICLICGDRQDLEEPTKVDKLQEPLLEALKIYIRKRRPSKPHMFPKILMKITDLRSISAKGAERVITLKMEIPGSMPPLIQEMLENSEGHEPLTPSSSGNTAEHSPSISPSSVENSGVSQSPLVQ

[4] = biological target: T2, Retinoic acid receptor alpha (Homo sapiens); experiment: Percent maximal induction of human RAR-alpha receptor relative to ATRA; Inactive; type: functional
[5] = biological target: T1, Retinoic acid receptor gamma (Homo sapiens); experiment: Percent maximal induction of human RAR-gamma receptor relative to ATRA; Inactive; type: functional
[6] = biological target: T3, Retinoic acid receptor beta (Homo sapiens); experiment: Relative EC30 for human RAR-beta receptor as EC30(compound) divided EC30(ATRA); Inactive
[7] = biological target: T3, Retinoic acid receptor beta (Homo sapiens); experiment: Relative EC30 for human RAR-beta receptor as EC30(compound) divided by EC30(ATRA)
[8] = biological target: T1, Retinoic acid receptor gamma (Homo sapiens); experiment: Relative EC30 for human RAR-gamma receptor as EC30(compound) divided by EC30(ATRA); inactive
[9] = biological target: T2, Retinoic acid receptor alpha (Homo sapiens); experiment: Relative IC50 for human RAR-alpha receptor as IC50(compound) divided by IC50(ATRA)
Summary of the method: (§1)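 Competitive binding used nuclear extracts of BHK clones stably expressing human RAR-α, β or γ, selected in 250 nM methotrexate. Extracts were incubated with [³H]-ATRA (added as 10 nM solution) and unlabeled compound for 16 h at 4 °C. Free ligand was removed with charcoal/dextran, and the supernatant was counted. Nonspecific binding was taken as binding with 1000-fold excess unlabeled ligand. IC50 from logarithmic plots was divided by the IC50 of ATRA.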

[10] = biological target: T3, Retinoic acid receptor beta (Homo sapiens); experiment: Relative IC50 for human RAR-beta receptor IC50(compound) divided by IC50(ATRA); summary of the method: as §1
[11] = biological target: T1, Retinoic acid receptor gamma (Homo sapiens); experiment: Relative IC50 for human RAR-gamma receptor as IC50(compound) divided by IC50(ATRA); summary of the method: as §1

Relative EC30 [1]	Relative EC30 [2]	Efficacy [3]	Efficacy [4]	Efficacy [5]	Relative EC30 [6]	Relative EC30 [7]	Relative EC30 [8]	Relative IC50 [9]	Relative IC50 [10]	Relative IC50 [11]	SMILES
inactive	inactive	inactive	inactive	inactive	inactive						CCCC\C(=C(F)/C=C/C(C)=C/C(=O)O)c1ccc2c(c1)CCCN2C(C)C
			inactive	inactive		1600					CC\C(=C(F)/C=C/C(C)=C/C(=O)O)c1ccc2c(c1)CCCN2C(C)C
	inactive		inactive	inactive			inactive				CCC\C(=C(F)/C=C/C(C)=C/C(=O)O)c1ccc2c(c1)CCCN2C(C)C
								372	432	187	CC(/C=C/C=C(\C)c1ccc2c(c1)CCCN2C(C)C)=C\C(=O)O
